Results from ChEMBL document CHEMBL3351359, “Design and synthesis of novel 2,4-diaryl-5H-indeno[1,2-b]pyridine derivatives, and their evaluation of topoisomerase inhibitory activity and cytotoxicity” (Bioorg Med Chem, 2015).

Columns and labels:
[1] = biological target: DNA topoisomerase 2-alpha (Homo sapiens) (UniProt P11388); assay: Inhibition of human recombinant topoisomerase-2 alpha assessed as conversion of super-coiled plasmid DNA pBR322 to relaxed DNA at 20 uM after 30 mins by ethidium bromide staining-based agarose gel electrophoresis (reference value: 42.1%)
Chain of DNA topoisomerase 2-alpha (Homo sapiens) (P11388 whole entry): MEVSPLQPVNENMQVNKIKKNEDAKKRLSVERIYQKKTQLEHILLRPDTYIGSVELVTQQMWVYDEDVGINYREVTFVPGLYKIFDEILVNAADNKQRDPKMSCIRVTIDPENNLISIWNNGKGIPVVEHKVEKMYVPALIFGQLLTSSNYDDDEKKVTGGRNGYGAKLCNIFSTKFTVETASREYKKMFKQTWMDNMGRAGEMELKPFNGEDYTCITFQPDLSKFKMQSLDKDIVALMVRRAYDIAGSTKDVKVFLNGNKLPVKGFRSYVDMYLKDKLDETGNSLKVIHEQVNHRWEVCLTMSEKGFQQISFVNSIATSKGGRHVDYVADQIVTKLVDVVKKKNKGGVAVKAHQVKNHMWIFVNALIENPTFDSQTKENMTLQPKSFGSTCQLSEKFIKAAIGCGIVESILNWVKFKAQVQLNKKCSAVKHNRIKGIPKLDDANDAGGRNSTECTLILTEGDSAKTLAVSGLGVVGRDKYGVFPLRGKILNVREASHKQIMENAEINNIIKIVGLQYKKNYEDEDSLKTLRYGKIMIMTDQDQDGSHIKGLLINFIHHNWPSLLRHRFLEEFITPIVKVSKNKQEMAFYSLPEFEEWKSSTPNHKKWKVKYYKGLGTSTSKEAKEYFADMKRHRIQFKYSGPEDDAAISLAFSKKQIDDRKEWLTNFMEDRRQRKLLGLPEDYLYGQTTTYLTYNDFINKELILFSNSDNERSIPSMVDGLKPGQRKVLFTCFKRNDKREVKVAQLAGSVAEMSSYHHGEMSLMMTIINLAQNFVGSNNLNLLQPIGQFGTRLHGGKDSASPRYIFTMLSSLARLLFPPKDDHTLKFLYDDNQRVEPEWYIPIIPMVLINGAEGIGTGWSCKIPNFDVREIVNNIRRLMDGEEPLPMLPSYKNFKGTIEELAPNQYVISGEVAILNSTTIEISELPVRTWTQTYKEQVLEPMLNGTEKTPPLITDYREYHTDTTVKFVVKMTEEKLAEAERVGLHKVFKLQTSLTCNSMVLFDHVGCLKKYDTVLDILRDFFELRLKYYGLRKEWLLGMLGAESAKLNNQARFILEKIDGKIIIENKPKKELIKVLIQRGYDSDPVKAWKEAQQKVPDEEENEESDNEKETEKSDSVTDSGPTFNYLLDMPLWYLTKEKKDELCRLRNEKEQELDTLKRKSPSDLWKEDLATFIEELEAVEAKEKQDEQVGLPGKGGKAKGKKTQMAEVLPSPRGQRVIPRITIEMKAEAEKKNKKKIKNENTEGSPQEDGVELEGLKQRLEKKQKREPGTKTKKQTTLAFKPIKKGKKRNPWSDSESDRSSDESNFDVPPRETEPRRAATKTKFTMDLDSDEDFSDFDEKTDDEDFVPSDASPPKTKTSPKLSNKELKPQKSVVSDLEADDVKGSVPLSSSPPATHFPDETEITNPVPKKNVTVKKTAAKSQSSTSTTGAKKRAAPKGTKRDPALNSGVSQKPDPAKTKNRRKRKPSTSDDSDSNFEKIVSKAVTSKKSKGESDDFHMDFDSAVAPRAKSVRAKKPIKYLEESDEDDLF
Summary of the method: (§1)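 Supercoiled pBR322 (200 ng) incubated with 1 unit human topo IIα, with or without compound, for 30 min at 30 °C. Buffer: 10 mM Tris-HCl pH 7.9, 50 mM NaCl, 5 mM MgCl2, 1 mM EDTA, 1 mM ATP, 15 μg/mL BSA. Stopped with EDTA. Run on 1% agarose in TAE at 25 V for 4 h, stained with ethidium bromide, supercoiled DNA quantified under UV.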

[2] = biological target: DNA topoisomerase 2-alpha (Homo sapiens) (UniProt P11388); assay: Inhibition of human recombinant topoisomerase-2 alpha assessed as conversion of super-coiled plasmid DNA pBR322 to relaxed DNA at 100 uM after 30 mins by ethidium bromide staining-based agarose gel electrophoresis (reference value: 83.7%); summary of the method: as §1
[3] = biological target: T1, DNA topoisomerase 1 (Homo sapiens) (UniProt P11387); assay: Inhibition of human recombinant topoisomerase-1 assessed as conversion of super-coiled plasmid DNA pBR322 to relaxed DNA at 100 uM after 30 mins by ethidium bromide staining-based agarose gel electrophoresis (reference value: 51.5%)
T1 sequence (whole entry): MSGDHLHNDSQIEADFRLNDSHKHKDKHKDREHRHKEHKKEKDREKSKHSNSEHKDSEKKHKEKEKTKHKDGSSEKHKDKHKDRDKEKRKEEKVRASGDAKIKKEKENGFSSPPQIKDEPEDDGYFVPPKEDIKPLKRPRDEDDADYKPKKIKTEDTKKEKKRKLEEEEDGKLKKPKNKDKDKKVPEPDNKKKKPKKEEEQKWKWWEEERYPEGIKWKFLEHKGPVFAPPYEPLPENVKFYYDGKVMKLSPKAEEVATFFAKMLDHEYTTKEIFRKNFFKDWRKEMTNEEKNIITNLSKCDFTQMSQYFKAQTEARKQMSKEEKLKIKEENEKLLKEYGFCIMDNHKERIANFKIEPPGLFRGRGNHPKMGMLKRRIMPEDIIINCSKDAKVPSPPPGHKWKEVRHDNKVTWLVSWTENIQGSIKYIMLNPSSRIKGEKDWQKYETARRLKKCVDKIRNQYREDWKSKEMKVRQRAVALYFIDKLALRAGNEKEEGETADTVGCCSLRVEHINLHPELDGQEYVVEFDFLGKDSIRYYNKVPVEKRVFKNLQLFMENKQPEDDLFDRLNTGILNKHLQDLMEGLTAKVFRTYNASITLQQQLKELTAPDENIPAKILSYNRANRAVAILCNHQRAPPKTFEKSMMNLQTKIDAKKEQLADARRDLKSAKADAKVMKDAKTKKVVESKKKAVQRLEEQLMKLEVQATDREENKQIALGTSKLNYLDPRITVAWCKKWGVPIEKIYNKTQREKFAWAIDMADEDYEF
Summary of the method: (§2)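 Relaxation of supercoiled pBR322 (100 ng) by 0.4 units recombinant human topo I, with or without compound (20 mM DMSO stocks), for 30 min at 37 °C. Buffer: 10 mM Tris-HCl pH 7.9, 150 mM NaCl, 0.1% BSA, 1 mM spermidine, 5% glycerol. Stopped with sarcosyl. Run on 1% agarose in TAE at 15 V for 7 h, stained with ethidium bromide, bands quantified under UV.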

MCF7 = assay: Cytotoxicity against human MCF7 cells after 2 days by CCK-8 assay; type: functional, cell-based; conditions: MCF7, 48 h
Summary of the method: (§3)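 Cells seeded at 2~4 × 10^4 per well, grown overnight in medium with 10% FBS at 37 °C, 5% CO2. On day 2, after 4 h FBS starvation, medium replaced with medium containing graded compound concentrations. On day 4, CCK-8 added for 4 h, then absorbance read at 450 nm. IC50 from four-parameter logistic fit. Mean ± S.D. of three experiments, each run in triplicate.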

HeLa = assay: Cytotoxicity against human HeLa cells after 2 days by CCK-8 assay; type: functional, cell-based; conditions: 48 h; summary of the method: as §3
[4] = Cytotoxicity against human HCT15 cells after 2 days by CCK-8 assay; type: functional, cell-based; conditions: HCT-15, 48 h; summary of the method: as §3
DU-145 = assay: Cytotoxicity against human DU145 cells after 2 days by CCK-8 assay; type: functional, cell-based; conditions: DU-145, 48 h; summary of the method: as §3
[5] = biological target: T1, DNA topoisomerase 1 (Homo sapiens); assay: Inhibition of human recombinant topoisomerase-1 assessed as conversion of super-coiled plasmid DNA pBR322 to relaxed DNA at 100 uM after 30 mins by ethidium bromide staining-based agarose gel electrophoresis relative to camptothecin
[6] = biological target: DNA topoisomerase 2-alpha (Homo sapiens) (UniProt P11388); assay: Inhibition of human recombinant topoisomerase-2 alpha assessed as conversion of super-coiled plasmid DNA pBR322 to relaxed DNA at 100 uM after 30 mins by ethidium bromide staining-based agarose gel electrophoresis relative to etoposide
[7] = biological target: T1, DNA topoisomerase 1 (Homo sapiens); assay: Inhibition of human recombinant topoisomerase-1 assessed as conversion of super-coiled plasmid DNA pBR322 to relaxed DNA at 100 uM after 30 mins by ethidium bromide staining-based agarose gel electrophoresis (reference value: 62.9%); summary of the method: as §2
[8] = biological target: DNA topoisomerase 2-alpha (Homo sapiens) (UniProt P11388); assay: Inhibition of human recombinant topoisomerase-2 alpha assessed as conversion of super-coiled plasmid DNA pBR322 to relaxed DNA at 100 uM after 30 mins by ethidium bromide staining-based agarose gel electrophoresis (reference value: 87.8%); summary of the method: as §1
[9] = biological target: DNA topoisomerase 2-alpha (Homo sapiens) (UniProt P11388); assay: Inhibition of human recombinant topoisomerase-2 alpha assessed as conversion of super-coiled plasmid DNA pBR322 to relaxed DNA at 100 uM after 30 mins by ethidium bromide staining-based agarose gel electrophoresis (reference value: 32.4%); summary of the method: as §1
[10] = biological target: T1, DNA topoisomerase 1 (Homo sapiens); assay: Inhibition of human recombinant topoisomerase-1 assessed as conversion of super-coiled plasmid DNA pBR322 to relaxed DNA at 100 uM after 30 mins by ethidium bromide staining-based agarose gel electrophoresis (reference value: 45.2%); summary of the method: as §2
[11] = biological target: DNA topoisomerase 2-alpha (Homo sapiens) (UniProt P11388); assay: Inhibition of human recombinant topoisomerase-2 alpha assessed as conversion of super-coiled plasmid DNA pBR322 to relaxed DNA at 20 uM after 30 mins by ethidium bromide staining-based agarose gel electrophoresis (reference value: 46.7%); summary of the method: as §1
[12] = biological target: T1, DNA topoisomerase 1 (Homo sapiens); assay: Inhibition of human recombinant topoisomerase-1 assessed as conversion of super-coiled plasmid DNA pBR322 to relaxed DNA at 20 uM after 30 mins by ethidium bromide staining-based agarose gel electrophoresis (reference value: 25.9%); summary of the method: as §2

Row | Ratio [5] | Ratio [6] | SMILES | IC50 (MCF7) | IC50 [4] | IC50 (DU-145) | further results
1 | < 0.2 | 1 | c1coc(-c2cc(-c3ccsc3)nc3c2Cc2ccccc2-3)c1 | > 50 µM | 31.6 µM | > 50 µM | inhibition [1]: 68.5%; inhibition [2]: 84.1%; inhibition [3]: 2.8%; IC50 (HeLa): > 50 µM
2 | < 0.2 | 1 | c1coc(-c2cc(-c3cccs3)c3c(n2)-c2ccccc2C3)c1 | > 50 µM | 23.6 µM | > 50 µM | inhibition [1]: 79.6%; inhibition [2]: 83.9%; inhibition [3]: 2%; IC50 (HeLa): > 50 µM
3 | 1.25 | < 0.2 | c1ccc(-c2cc(-c3ccco3)c3c(n2)-c2ncccc2CC3)nc1 |  |  |  | 
4 | < 0.2 | 1.19 | c1coc(-c2cc(-c3ccsc3)c3c(n2)-c2ccccc2C3)c1 | > 50 µM | > 50 µM | > 50 µM | inhibition [1]: 93%; inhibition [2]: 100%; inhibition [3]: 0%; IC50 (HeLa): > 50 µM

The next lines start with the compound.

Row | SMILES | Ratio [5] | Ratio [6] | IC50 (MCF7) | IC50 [4] | IC50 (DU-145) | further results
5 | c1ccc(-c2cc(-c3cccs3)nc3c2Cc2ccccc2-3)nc1 |  |  | 43.3 µM | 9.63 µM | > 50 µM | inhibition [7]: 4.5%; inhibition [8]: 18.1%
6 | c1ccc(-c2cc(-c3ccccn3)c3c(n2)-c2ccccc2C3)nc1 |  |  |  |  |  | inhibition [9]: 10.2%; inhibition [10]: 6.2%
7 | c1coc(-c2cc(-c3cccs3)nc3c2CCc2ccccc2-3)c1 | 0.97 | < 0.2 |  |  |  | 
8 | c1ccc(-c2cc(-c3ccsc3)nc3c2COc2ccccc2-3)cc1 | 1.67 | 1.13 |  |  |  | 
9 | c1coc(-c2cc(-c3ccco3)c3oc4ccccc4c3n2)c1 |  | 1.11 |  |  |  | fold change (FC) [5]: 0.6
10 | c1ccc(-c2cc(-c3ccsc3)c3c(n2)-c2ccccc2C3)nc1 |  |  |  |  |  | inhibition [7]: 1.1%; inhibition [8]: 15%
11 | c1ccc(-c2cc(-c3cccnc3)c3c(n2)-c2ccsc2CC3)cc1 | 1.15 | < 0.2 |  |  |  | 
12 | c1ccc(-c2cc(-c3ccco3)c3oc4ccccc4c3n2)cc1 |  | 1.24 |  |  |  | fold change (FC) [5]: < 0.2
13 | c1ccc(-c2cc(-c3ccoc3)c3c(n2)-c2ccccc2C3)nc1 |  |  |  |  |  | inhibition [9]: 17.5%; inhibition [10]: 8.6%
14 | c1ccc(-c2cc(-c3ccco3)nc3c2oc2ccccc23)cc1 | < 0.2 | 1.11 |  |  |  | 
15 | c1csc(-c2cc(-c3ccsc3)c3c(n2)-c2ccccc2C3)c1 | < 0.2 | 1.14 | > 50 µM | > 50 µM | > 50 µM | inhibition [7]: 10.1%; inhibition [11]: 0%; inhibition [8]: 100%
16 | c1ccc2c(c1)Cc1c(-c3ccoc3)cc(-c3ccsc3)nc1-2 | < 0.2 | 1.15 | > 50 µM | 20.6 µM | > 50 µM | inhibition [1]: 10.9%; inhibition [2]: 95.9%; inhibition [3]: 1.2%; IC50 (HeLa): > 50 µM
17 | c1ccc(-c2cc(-c3ccccn3)nc3c2Cc2ccccc2-3)cc1 |  |  |  |  |  | inhibition [9]: 12.3%; inhibition [10]: 0%
18 | c1csc(-c2cc(-c3ccoc3)c3c(n2)-c2ccccc2CC3)c1 | 0.53 | < 0.2 |  |  |  | 
19 | c1ccc(-c2cc(-c3ccsc3)nc3c2Cc2ccccc2-3)nc1 |  |  | > 50 µM | > 50 µM | > 50 µM | inhibition [7]: 3.5%; inhibition [8]: 3.2%
20 | c1csc(-c2cc(-c3cccs3)c3c(n2)-c2ccccc2C3)c1 |  |  | > 50 µM | > 50 µM | > 50 µM | inhibition [7]: 4.7%; inhibition [8]: 9.8%

Row | SMILES | Ratio [5] | Ratio [6] | IC50 (MCF7) | IC50 [4] | IC50 (DU-145) | further results
21 | c1ccc(-c2cc(-c3ccsc3)nc3c2Cc2ccccc2-3)cc1 | < 0.2 | 0.83 | > 50 µM | > 50 µM | > 50 µM | inhibition [7]: 0.5%; inhibition [11]: 0%; inhibition [8]: 72.5%
22 | COc1cc([C@@H]2c3cc4c(cc3[C@@H](O[C@@H]3O[C@@H]5CO[C@@H](C)O[C@H]5[C@H](O)[C@H]3O)[C@H]3COC(=O)[C@H]23)OCO4)cc(OC)c1O [ETOPOSIDE] |  |  | 0.73 µM | 1.1 µM |  | IC50 (HeLa): 1.26 µM
23 | COc1cccc2c1C(=O)c1c(O)c3c(c(O)c1C2=O)C[C@@](O)(C(=O)CO)C[C@@H]3O[C@H]1C[C@H](N)[C@H](O)[C@H](C)O1 [DOXORUBICIN] |  |  | 0.4 µM | 1.08 µM |  | 
24 | c1cncc(-c2cc(-c3ccoc3)c3c(n2)-c2ncccc2CC3)c1 | 1.36 | < 0.2 |  |  |  | 
25 | c1cncc(-c2cc(-c3ccncc3)c3c(n2)-c2ccsc2CC3)c1 | 0.49 | < 0.2 |  |  |  | 
26 | c1csc(-c2cc(-c3ccoc3)c3c(n2)-c2ccccc2C3)c1 | < 0.2 | 1.19 | > 50 µM | 34.6 µM | 37.3 µM | inhibition [1]: 66.7%; inhibition [2]: 100%; inhibition [3]: 1.7%; IC50 (HeLa): > 50 µM
27 | c1ccc(-c2cc(-c3ccco3)c3c(n2)-c2ccccc2C3)nc1 |  |  |  |  |  | inhibition [9]: 17.7%; inhibition [10]: 0.6%
28 | c1ccc(-c2cc(-c3cccs3)nc3c2Cc2ccccc2-3)cc1 |  |  | > 50 µM | > 50 µM | > 50 µM | inhibition [7]: 5.8%; inhibition [11]: 0%; inhibition [8]: 56%
29 | c1ccc(-c2cc(-c3ccccn3)nc3c2oc2ccccc23)cc1 | 1.15 | < 0.2 |  |  |  | 
30 | c1coc(-c2cc(-c3ccoc3)c3c(n2)-c2ccccc2OC3)c1 | 1.2 | 0.89 |  |  |  | 
31 | c1ccc(-c2cc(-c3cccs3)c3c(n2)-c2ccccc2C3)nc1 |  |  | 11 µM | 9.1 µM | 6.7 µM | inhibition [12]: 12%; inhibition [9]: 9%; inhibition [10]: 58.5%; IC50 (HeLa): 20.5 µM
32 | c1csc(-c2cc(-c3ccsc3)nc3c2Cc2ccccc2-3)c1 |  |  | > 50 µM | > 50 µM | > 50 µM | inhibition [7]: 4.1%; inhibition [8]: 17.8%
33 | CC[C@@]1(O)C(=O)OCc2c1cc1n(c2=O)Cc2cc3ccccc3nc2-1 [CAMPTOTHECIN] |  |  | 0.08 µM | 0.26 µM | 0.11 µM | 
34 | c1ccc2c(c1)OCc1c(-c3ccsc3)cc(-c3ccsc3)nc1-2 | 1.42 | 0.9 |  |  |  | 
35 | c1ccc(-c2cc(-c3cccnc3)nc3c2COc2ccccc2-3)nc1 | 1.58 | < 0.2 |  |  |  | 
